Screening data from PubChem.
MrgX1 ag = human MrgX1 receptor agonism, primary screen; Q96LB2; MrgX1-HEK293 cells, Fluo-4 calcium fluorescence, agonist mode; stronger effect = higher value; B-score at 10 µM; 310,000 compounds, 0.44% hits; AID 588627;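 active means calcium response B-score plate-corrected fluorescence ratio at least 3 library SD, with starting fluorescence B-score inside 5 SD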
Target sequence (Q96LB2 whole entry, looked up): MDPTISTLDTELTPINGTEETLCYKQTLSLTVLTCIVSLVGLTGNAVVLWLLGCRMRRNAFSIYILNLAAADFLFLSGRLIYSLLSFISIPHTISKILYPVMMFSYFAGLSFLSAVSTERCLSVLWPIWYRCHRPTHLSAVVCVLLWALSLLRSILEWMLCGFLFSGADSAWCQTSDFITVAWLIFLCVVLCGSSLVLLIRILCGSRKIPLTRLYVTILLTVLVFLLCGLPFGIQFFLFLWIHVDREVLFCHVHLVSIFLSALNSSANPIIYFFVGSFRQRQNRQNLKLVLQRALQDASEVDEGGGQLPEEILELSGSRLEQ
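Assay system: stable human MrgX1 HEK293 cell line. Quantity: 15,000 cells per well. Schedule: cells plated overnight, dye loaded 0.5 h 37 °C, 0.5 h room temperature. Detection: Fluo-4 NW calcium-flux fluorescence, kinetic read. Read-out basis: peak-minus-minimum fluorescence over baseline, converted to B scores. Control set: positive and negative control wells on each plate.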
RGS4 act = potentiators or activators of RGS4; 310,000 compounds, 0.92% hits; HEK293 M3R/inducible RGS4, carbachol calcium flux Fluo4; stronger effect = lower value; B-score at 10 µM;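 active means B-score of the integrated calcium signal more than 4 SD below the library mean, with starting fluorescence not abnormally high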;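 further: negative B-score means reduced calcium response which marks RGS4 activation or potentiation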
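test system = M3R-expressing HEK293 line, RGS4 induced by doxycycline | probe or stimulus = carbachol at ECmax as muscarinic agonist stimulus | timing = dye loading 30 min 37 °C, buffer rest 30 min RT | signal = calcium dye Fluo4 fluorescence | evaluation = B score from integrated fluorescence ratio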
MrgX1 allo act = allosterically activates human MrgX1 receptor signaling; MrgX1-HEK293, Fluo-4 calcium flux, FDSS; stronger effect = higher value; Q96LB2; AID 588675; 310,000 compounds, 0.63% hits; B-score at 10 µM;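 active means plate-corrected calcium response at least 3 library SD above typical, normal starting fluorescence, not activating the receptor alone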;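 further: compound read alongside a low EC10 to EC30 dose of BAM8-22 agonist; peak minus trough fluorescence over baseline measured at the second addition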
MrgX1 antagonist = blocks BAM8-22 activation of human MrgX1 receptor; Q96LB2; MRGX1-HEK293 calcium flux, Fluo-4, BAM8-22 antagonism; stronger effect = lower value; B-score at 10 µM; 310,000 compounds, 1.3% hits; AID 588676;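 active means calcium-response B-score plate-corrected more than 3 library SD below zero, starting fluorescence within 5 deviations, no agonist response on first addition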;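 further: peak minus trough fluorescence over baseline after final BAM8-22 challenge near maximal dose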
RGS4 inh = inhibitors of human RGS4 | HEK293 M3R/RGS4 inducible, Fluo-4 calcium flux; stronger effect = higher value; triggered by carbachol at its EC20 | B-score at 10 µM | 310,000 compounds, 0.45% hits | AID 463165;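 active means B-score, a plate-corrected calcium signal, over three deviations above library mean, with baseline fluorescence within five deviations of library mean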;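 further: RGS4 expression induced by doxycycline in cells with stable M3 receptor; B-score is computed from the integrated fluorescence ratio over baseline after carbachol; higher B-score means a larger calcium signal and so more RGS4 inhibition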
Target sequence (P49798 whole entry, looked up): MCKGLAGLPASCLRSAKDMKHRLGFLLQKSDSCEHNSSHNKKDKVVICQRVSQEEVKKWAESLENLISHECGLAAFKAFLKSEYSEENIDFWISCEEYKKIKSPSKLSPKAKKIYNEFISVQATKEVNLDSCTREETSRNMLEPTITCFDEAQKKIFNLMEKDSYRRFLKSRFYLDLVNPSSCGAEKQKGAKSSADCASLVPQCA
Active calls of the source: *; i = inactive; . = no result shown. This is a sample that favours compounds with a hit; in the whole collection about 3.5% have one here.

SMILES | MrgX1 ag | RGS4 act | MrgX1 allo act | MrgX1 antagonist | RGS4 inh
O=S(=O)(N/N=C/c1ccc2c(c1)OCO2)c1ccc(Br)cc1 | i | i | i | i | i
O=C(CSc1nc2ccccc2c(=O)n1Cc1ccco1)c1ccccc1 | i | i | i | i | i
O=C(Nc1ccccc1N1CCN(C(=O)c2ccccc2)CC1)c1ccc(Cl)cc1 | i | i | i | i | i
CCCCCCCC[n+]1cccc2c3ccccc3ccc21 | i | -9.9* | i | i | i
COc1ccc(CCNC(=O)CC(c2ccccc2)c2cccc(C)c2O)cc1OC (centres undefined) | i | i | i | -5.9* | i
COc1ccc(C2=NN(C(=O)CCCC(=O)O)C(c3cn(-c4ccccc4)nc3-c3ccccc3)C2)cc1 (centres undefined) | i | i | i | i | i
CCOc1ccccc1NCc1nnc(-c2ccccc2)o1 | i | -7.5* | i | i | i
O=C(COC(=O)c1ccccc1F)Nc1cccnc1Cl | i | i | i | i | i
O=C(O)c1ccc(N/N=C/C2=C(N3CCOCC3)C(=C\c3ccccc3)/CC2)cc1 | 34* | i | i | i | i
O=[N+]([O-])c1ccccc1S(=O)(=O)N1CCN(C2CCN(Cc3ccccc3)CC2)CC1 | i | -7.3* | i | i | i
O=C(Nc1ccnn1C1CCN(Cc2ccccc2F)CC1)C1CCCC1 | i | i | i | i | i
COc1ccc2c(Cl)c(C(=O)NN3CCN(C)CC3)sc2c1 | i | i | i | i | i
CCO[C@@H]1OC(C(=O)N2CCN(Cc3ccc4c(c3)OCO4)CC2)=C[C@H](c2coc3ccccc3c2=O)[C@H]1CCCO | i | i | i | -5.1* | i
COC(=O)[C@@]1(Cc2ccccc2)[C@H]2c3cc(C(=O)N4CCCC4)n(CCSCCO)c3C[C@H]2CN1C(=O)c1ccccc1 | i | i | i | -5.2* | i
CCOc1ccc(N(C)c2ccc(/C=C3/SC(=S)NC3=O)cc2)cc1 | 35* | i | i | i | i
COc1ccc2sc(N(CCCN(C)C)C(=O)c3ccc(S(=O)(=O)N4CCCc5ccccc54)cc3)nc2c1 | i | -9.5* | i | i | i
COc1ccccc1N1CCN(Cc2nc(-c3ccc(F)cc3)oc2C)CC1 | i | i | i | i | i
CCCCOc1ccc2c(c1)/C(=C(\C(Cl)=C(Cl)Cl)[N+](=O)[O-])N2 | 34* | i | i | i | i
CCOc1cc(/C=N/NC(=O)c2ccc(CN3CCOCC3)cc2)ccc1OCc1ccccc1 | i | -7.3* | i | i | i
CCCC(=O)C1=C(O)C(C(=O)OC)C(C)(C)CC1=Nc1ccccc1 (centres undefined) | i | i | i | i | i
COc1ccc2c(C)cc(N3CCN(Cc4ccccc4)CC3)nc2c1 | i | i | i | i | i
Brc1ccccc1C1CC(c2ccccc2)=Nc2ccccc2N1 (centres undefined) | i | i | i | i | i
COCCNC(=O)C1CC(=O)N(c2ccc(OC)cc2)C1c1ccc(OC)cc1 (centres undefined) | i | i | i | i | i
CCCCN(CCCC)c1nc2ccccc2nc1C(C#N)C(=O)NCCCOC (centres undefined) | i | -9.5* | i | i | i
Cc1nc(S/C(=C/c2ccc(-c3cc(Cl)ccc3C)o2)C(=O)O)n[nH]1 | i | i | i | -5* | i
SMILES | MrgX1 ag | RGS4 act | MrgX1 allo act | MrgX1 antagonist | RGS4 inh
Cc1ccc(-n2c(C)cc(/C=C3\NC(=O)NC3=O)c2C)c(C)c1 | i | -7.6* | i | i | i
CC1(C)Cc2c(C#N)c(NCc3ccco3)nc(-c3ccco3)c2CO1 | i | i | i | i | i
O=c1oc2ccccc2cc1N1CCOCC1 | i | i | i | i | i
CC(C)CNC(=S)NC(=O)c1ccc([N+](=O)[O-])cc1 | i | i | 10* | i | i
O=C(CC1NC(=O)NC1=O)Nc1ccc(Cl)cc1 (centres undefined) | i | i | i | i | i
CCc1nc(N2CCOCC2)c(C#N)c2c1CCCC2 | i | i | i | i | i
COC(CNC(=O)c1c[nH]c2ccc(S(=O)(=O)N(C)c3ccc(F)cc3)cc2c1=O)OC | i | i | i | i | i
CCC(=O)Nc1cccc(C(=O)/C=C/c2ccccc2)c1 | 35* | i | i | i | i
COc1ccc(OCCn2cc(/C=N/NC(=O)c3ccncc3)c3ccccc32)cc1 | i | i | 7.2* | i | i
CCCOC(=O)Cn1cnc2scc(-c3ccc(C)cc3)c2c1=O | i | i | i | i | i
CC(c1nc2ccccc2n1Cc1ccccc1)N1CCCCC1 (centres undefined) | i | i | i | i | i
O=Cc1cn(CCC(=O)O)nc1-c1cccc(Cl)c1 | i | i | i | i | i
Cc1cccc(N2CC(C(=O)Nc3nccs3)CC2=O)c1C (centres undefined) | i | i | i | i | i
O=C(O)c1cccc(Nc2nc(-c3cccnc3)nc3ccccc23)c1 | i | i | i | i | i
CCC(Oc1ccc2c(=O)c(-c3ccccc3OC)coc2c1)C(=O)OCc1ccccc1 (centres undefined) | i | -7.6* | i | i | i
Cc1nn(C)c(Oc2cccc(C(F)(F)F)c2)c1C=O | i | i | i | -5.9* | i
CC(=O)c1ccc(OCCCC(=O)NC(C)c2ccc(S(N)(=O)=O)cc2)cc1 (centres undefined) | i | i | 6.6* | i | i
COc1ccc(/C=C/C(=O)Nc2sc3c(c2C(=O)NCc2cccnc2)CCCC3)cc1 | i | -8.7* | i | i | i
CC1CCN(C(=O)CSc2ccc(-c3cccnc3)nn2)CC1 | i | i | i | i | i
COc1ccc(CN2C(=O)c3ccccc3C(/C=N/OCc3ccc(Cl)cc3)C2=O)cc1 (centres undefined) | 38* | i | i | i | i
COC(=O)[C@@]1(Cc2ccc(F)cc2)[C@H]2c3cc(C(=O)N(C)C)n(Cc4ccc(OC)c(OC)c4)c3C[C@H]2CN1C(=O)c1ccccc1 | i | i | i | i | i
OC[C@H]1O[C@@H](n2cnc3c(NC4CCCC4)nc(Cl)nc32)[C@H](O)[C@@H]1O | i | . | i | i | .
